Reference: ChEMBL document CHEMBL1123566, “Synthesis and cardiac electrophysiological activity of 2- and 3-[(substituted phenyl)alkyl]quinuclidines. Structure-activity relationships” (1987)
Several values for one entry are separate records, joined by “and”; a condition that tells them apart may be missing. Equal values may be shown once.

Key:
Canis familiaris [1] = assay: Heart rate was determined by intraduodenal administration of two dosages of 10 mg/kg of compound in anesthetized dogs. Value was reported for experiment 1; format: functional, Canis lupus familiaris
Outline: (§1)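 Anesthetized dogs; compound given intraduodenally, generally as two doses, the second a cumulative (high) dose. LV functional refractory period and conduction time measured 15, 30 and 45 min after dosing; heart rate and blood pressure measured during nonpacing intervals. Values are % change from control, given per individual animal. Active if FRP or CT prolonged by ≥12%.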

Canis familiaris [2] = assay: Conduction time was determined by intraduodenal administration of 10 mg/kg (low dose) of compound in anesthetized dogs. Value was reported for experiment 2; format: functional, Canis lupus familiaris; outline: as §1
Canis familiaris [3] = assay: Left ventricular refractory period was determined by intraduodenal administration of 10 mg/kg (low dose) of compound in anesthetized dogs. Value was reported for experiment 1; format: functional, Canis lupus familiaris, Cardiac ventricle; conditions: 10 mg/kg
Outline: (§2)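 Anesthetized dogs received two intraduodenal doses, the second cumulative (low dose/high dose). Left ventricular FRP and CT were measured 15, 30 and 45 min after dosing. Heart rate and mean blood pressure were taken during nonpacing intervals. Values are percent change from control. The vehicle was 5% dextrose in water/tragacanth. Activity was defined as ≥12% prolongation of FRP or CT.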

Canis familiaris [4] = assay: Heart rate was determined by intraduodenal administration of two dosages of 30 mg/kg of compound in anesthetized dogs. Value was reported for experiment 1; format: functional, Canis lupus familiaris; outline: as §1
Canis familiaris [5] = species on record: Canis familiaris; assay: In vitro electrophysiological evaluation in canine cardiac ventricular muscle reported as maximum % change for conduction time(CT) at 0.1-10 uM concentration range; concentration at which it occurred is 0.1 uM.; format: functional, Canis lupus familiaris, Muscle tissue
Outline: (§3)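 Canine right ventricle and papillary muscle strips in oxygenated Tyrode's solution, fitted with stimulating and recording electrodes. The extra-stimulus conduction-interval method was adapted for in vitro use. FRP and CT were read from a conduction-interval curve before and after various compound concentrations, and expressed as percent change from control. Compounds were taken from 10 mM deionized-water stock into Tyrode's. Each strip was used once as its own control.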

Canis familiaris [6] = assay: Conduction time was determined by intraduodenal administration of 10 mg/kg (low dose) of compound in anesthetized dogs. Value was reported for experiment 1; format: functional, Canis lupus familiaris; outline: as §1
Canis familiaris [7] = species on record: Canis familiaris; assay: (§4) In vitro electrophysiological evaluation in canine cardiac occurred is 100 uM.; format: functional; conditions: Canis lupus familiaris; Heart
Canis familiaris [8] = species on record: Canis familiaris; assay: (§5) In vitro electrophysiological activity in canine cardiac occurred is 10 uM.; format: functional, Canis lupus familiaris, Heart
Canis familiaris [9] = species on record: Canis familiaris; assay: In vitro electrophysiological evaluation in canine cardiac Purkinje fibres reported as percent change Vmax at 10 uM at concentration range of 0.1-100 uM; format: functional; conditions: Canis lupus familiaris, Purkinje fiber
Outline: (§6)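 Canine cardiac Purkinje fibres, intracellular microelectrode recording, paced at a basic cycle length of 1 s. APD95 and Vmax read simultaneously. Compound: 10 mM stock in deionized water, diluted into Tyrode's solution, tested over the stated concentration range. Each fibre used once as its own control. Result is % change from control, given at 10 µM or as the maximum with its concentration. M = <10% decrease or an increase in Vmax.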

Canis familiaris [10] = species on record: Canis familiaris; assay: (§7) In vitro electrophysiological activity in canine cardiac occurred is 1 uM.; format: functional, Canis lupus familiaris, Heart
Canis familiaris [11] = assay: Conduction time was determined by intraduodenal administration of 30 mg/kg (high dose) of compound in anesthetized dogs. Value was reported for experiment 1; format: functional, Canis lupus familiaris; outline: as §1
Canis familiaris [12] = assay: Mean arterial blood pressure was determined by intraduodenal administration of two dosages of 10 mg/kg of compound in anesthetized dogs. Value was reported for experiment 1; format: functional, Canis lupus familiaris; outline: as §2
Canis familiaris [13] = assay: Left ventricular refractory period was determined by intraduodenal administration of 30 mg/kg (high dose) of compound in anesthetized dogs. Value was reported for experiment 2; format: functional, Canis lupus familiaris, Cardiac ventricle; outline: as §2
Canis familiaris [14] = species on record: Canis familiaris; assay: In vitro electrophysiological activity in canine cardiac occurred is 100 uM.; format: functional, Canis lupus familiaris, Heart
Canis familiaris [15] = species on record: Canis familiaris; assay: In vitro electrophysiological evaluation in canine cardiac ventricular muscle reported as % change for conduction time(CT) at 0.1-10 uM concentration range; Minimal (<10% decrease or increase inCT).; format: functional, Canis lupus familiaris, Muscle tissue
Canis familiaris [16] = species on record: Canis familiaris; assay: In vitro electrophysiological evaluation in canine cardiac Purkinje fibres reported as percent change Vmax at 10 uM at concentration range of 1-100 uM; format: functional; conditions: Canis lupus familiaris, Purkinje fiber; outline: as §6
Canis familiaris [17] = species on record: Canis familiaris; assay: In vitro electrophysiological evaluation in canine cardiac Purkinje fibres reported as percent change Vmax at 10 uM at concentration range of 0.1-100 uM; Minimal (<10% decrease or increase in Vmax).; format: functional, organism-based; conditions: Canis lupus familiaris, Purkinje fiber; outline: as §6
Canis familiaris [18] = assay: Left ventricular refractory period was determined by intravenous administration of two dosages (high/low) of 3 mg/kg of compound in anesthetized dogs. Value was reported for experiment 1; format: functional, Canis lupus familiaris, Cardiac ventricle
Canis familiaris [19] = assay: Heart rate was determined by intraduodenal administration of two dosages of 10 mg/kg of compound in anesthetized dogs. Value was reported for experiment 2; format: functional, Canis lupus familiaris; outline: as §1
Canis familiaris [20] = species on record: Canis familiaris; assay: In vitro electrophysiological evaluation in canine cardiac Purkinje fibres reported as % change for action potential duration at 10 uM at 1-100 uM concentration range; format: functional, Canis lupus familiaris, Purkinje fiber; outline: as §6
Canis familiaris [21] = species on record: Canis familiaris; assay: In vitro electrophysiological evaluation in canine cardiac Purkinje fibres reported as maximum percent change Vmax concentration range of 0.1-10 uM; Minimal (<10% decrease or increase in Vmax).; format: functional; conditions: Canis lupus familiaris; Purkinje fiber; outline: as §6
Canis familiaris [22] = species on record: Canis familiaris; assay: as §5; format: functional, Canis lupus familiaris, Heart; remark: listed apart in the source
Canis familiaris [23] = species on record: Canis familiaris; assay: as §4; format: functional; conditions: Canis lupus familiaris; Heart; remark: listed apart in the source
Canis familiaris [24] = species on record: Canis familiaris; assay: as §7; format: functional, Canis lupus familiaris, Heart; remark: listed apart in the source
Canis familiaris [25] = species on record: Canis familiaris; assay: as §7; format: functional, Canis lupus familiaris, Heart; remark: listed apart in the source
Canis familiaris [26] = species on record: Canis familiaris; assay: as §4; format: functional, organism-based; conditions: Canis lupus familiaris; Heart
Canis familiaris [27] = assay: Left ventricular refractory period was determined by intraduodenal administration of 30 mg/kg (high dose) of compound in anesthetized dogs. Value was reported for experiment 1; format: functional, Canis lupus familiaris, Cardiac ventricle; outline: as §2
Canis familiaris [28] = assay: Left ventricular refractory period was determined by intravenous administration of two dosages (high/low) of 3 mg/kg of compound in anesthetized dogs. Value was reported for experiment 2; format: functional, Canis lupus familiaris, Cardiac ventricle
Canis familiaris [29] = assay: Mean arterial blood pressure was determined by intraduodenal administration of two dosages of 30 mg/kg of compound in anesthetized dogs. Value was reported for experiment 1; format: functional, Canis lupus familiaris; outline: as §2
Canis familiaris [30] = species on record: Canis familiaris; assay: In vitro electrophysiological evaluation in canine cardiac ventricular muscle reported as maximum % change for functional refractory period (FRP) at 0.1-10 uM concentration range; concentration at which it occurred is 10 uM.; parameters: species or system Canis lupus familiaris, Muscle tissue; outline: as §3
Canis familiaris [31] = assay: Mean arterial blood pressure was determined by intraduodenal administration of two dosages of 30 mg/kg of compound in anesthetized dogs. Value was reported for experiment 2; format: functional, Canis lupus familiaris; outline: as §2
Canis familiaris [32] = species on record: Canis familiaris; assay: In vitro electrophysiological evaluation in canine cardiac Purkinje fibres reported as % change for action potential duration at a concentration of 10 uM; format: functional, Canis lupus familiaris, Purkinje fiber; outline: as §6
Canis familiaris [33] = assay: Conduction time was determined by intraduodenal administration of 30 mg/kg (high dose) of compound in anesthetized dogs. Value was reported for experiment 2; format: functional, Canis lupus familiaris; outline: as §1
Canis familiaris [34] = assay: Heart rate was determined by intraduodenal administration of two dosages of 30 mg/kg of compound in anesthetized dogs. Value was reported for experiment 2; format: functional, Canis lupus familiaris; outline: as §1
Canis familiaris [35] = assay: Mean arterial blood pressure was determined by intraduodenal administration of two dosages of 10 mg/kg of compound in anesthetized dogs. Value was reported for experiment 2; format: functional, Canis lupus familiaris; outline: as §2
Canis familiaris [36] = species on record: Canis familiaris; assay: In vitro electrophysiological evaluation in canine cardiac ventricular muscle reported as % change for the functional refractory period (FRP) at 10 uM at concentration range of 0.1-10 uM; parameters: species or system Canis lupus familiaris, Muscle tissue; outline: as §3
Canis familiaris [37] = species on record: Canis familiaris; assay: In vitro electrophysiological evaluation in canine cardiac Purkinje fibres reported as percent change Vmax at 10 uM at concentration range of 0.1-10 uM; Minimal (<10% decrease or increase in Vmax).; format: functional; conditions: Canis lupus familiaris, Purkinje fiber; outline: as §6
Canis familiaris [38] = species on record: Canis familiaris; assay: as §4; format: functional; conditions: Canis lupus familiaris; Heart; remark: listed apart in the source

Compound: OC1C2CCN(CC2)C1CCCc1ccc(Cl)cc1 (stereo not drawn)
- HR (Canis familiaris [1]): -6%
- CT (Canis familiaris [2]): 4%
- LV FRP (Canis familiaris [3]): 4% and 7%
- HR (Canis familiaris [4]): -14%
- CT (Canis familiaris [5]): 11%
- CT (Canis familiaris [6]): 5%
- Vmax (Canis familiaris [7]): 100%
- APD95 (Canis familiaris [8]): 13%
- Vmax (Canis familiaris [9]): -24% and -20%
- APD95 (Canis familiaris [10]): 25% and 15%
- CT (Canis familiaris [11]): 7%
- Mean blood pressure (Canis familiaris [12]): 14%
- LV FRP (Canis familiaris [13]): 9%
- APD95 (Canis familiaris [14]): -24% and -7%
- CT (Canis familiaris [15]): <10%
- Vmax (Canis familiaris [16]): -13%
- Vmax (Canis familiaris [17]): < 10%
- FRP (Canis familiaris [18]): 12%
- HR (Canis familiaris [19]): -7%
- APD95 (Canis familiaris [20]): 13%
- Vmax (Canis familiaris [21]): < 10%
- APD95 (Canis familiaris [22]): 14% and 40%
- Vmax (Canis familiaris [23]): 100%
- APD95 (Canis familiaris [24]): 30%
- APD95 (Canis familiaris [25]): 41%
- Vmax (Canis familiaris [26]): -48%
- LV FRP (Canis familiaris [27]): 3%
- FRP (Canis familiaris [28]): 8%
- Mean blood pressure (Canis familiaris [29]): 14%
- FRP (Canis familiaris [30]): 21%
- Mean blood pressure (Canis familiaris [31]): -3%
- APD95 (Canis familiaris [32]): 12%
- CT (Canis familiaris [33]): 8%
- HR (Canis familiaris [34]): -9%
- Mean blood pressure (Canis familiaris [35]): 0%
- FRP (Canis familiaris [36]): 21%
- Vmax (Canis familiaris [37]): < 10%
- Vmax (Canis familiaris [38]): 100%
